Activity calls are given as the source filed them. The calls are words filed in the database; no cut-off is given here.
Key:
[1] = target: Casein kinase I isoform gamma-3 (Homo sapiens) (UniProt Q9Y6M4); assay: Inhibition of recombinant human CK1gamma3 (1 to 330 residues) at 1 uM using KRRRALS(p)VAS as substrate incubated for 40 mins in presence of [gamma-33P]-ATP by scintillation counting method relative to control
How it was run: (§1)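 Tested at a single 1 uM in an outsourced commercial kinase-profiling panel, read as percent inhibition. Each value is the mean of two independent experiments.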

Saccharomyces cerevisiae = assay: Inhibition of recombinant fungi CK1 (2 to 298 residues) at 1 uM using KRRRALS(p)VAS as substrate incubated for 40 mins in presence of [gamma-33P]-ATP by scintillation counting method relative to control
How it was run: (§2)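 Kinase panel profiling at 1 μM performed by Eurofins KinaseProfiler; percent inhibition reported as mean of two independent experiments.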

[2] = target: Casein kinase II subunit alpha (Homo sapiens) (UniProt P68400); assay: Inhibition of recombinant full length human CK2alpha1 at 1 uM using RRRDDDSDDD as substrate incubated for 40 mins in presence of [gamma-33P]-ATP by scintillation counting method relative to control; how it was run: as §2
[3] = target: Proto-oncogene tyrosine-protein kinase Src (Homo sapiens) (UniProt P12931); assay: Inhibition of full length recombinant human c-SRC at 1 uM using KVEKIGEGTYGVV as substrate incubated for 40 mins in presence of [gamma-33P]-ATP by scintillation counting method relative to control; how it was run: as §2
[4] = system: Epidermal growth factor receptor (Homo sapiens), P00533 [L858R]; assay: Inhibition of recombinant human EGFR L858R mutant (696 to end residues) at 1 uM using poly(Glu, Tyr) 4:1 as substrate incubated for 40 mins in presence of [gamma-33P]-ATP by scintillation counting method relative to control; how it was run: as §2
[5] = system: Epidermal growth factor receptor (Homo sapiens), P00533 [L861Q]; assay: Inhibition of recombinant human EGFR L861Q mutant (696 to end residues) at 1 uM using poly(Glu, Tyr) 4:1 as substrate incubated for 40 mins in presence of [gamma-33P]-ATP by scintillation counting method relative to control
[6] = target: Ephrin type-A receptor 3 (Homo sapiens) (UniProt P29320); assay: Inhibition of recombinant human EPhA3 (578 to end residues) at 1 uM using poly(Glu, Tyr) 4:1 as substrate incubated for 40 mins in presence of [gamma-33P]-ATP by scintillation counting method relative to control
[7] = target: G protein-coupled receptor kinase 3 (Homo sapiens) (UniProt P35626); assay: Inhibition of recombinant human full length GRK3 at 1 uM using casein as substrate incubated for 40 mins in presence of [gamma-33P]-ATP by scintillation counting method relative to control
[8] = target: Mitogen-activated protein kinase kinase kinase 9 (Homo sapiens) (UniProt P80192); assay: Inhibition of recombinant human MLK1 (134 to 414 residues) at 1 uM using casein as substrate incubated for 40 mins in presence of [gamma-33P]-ATP by scintillation counting method relative to control
[9] = target: Serine/threonine-protein kinase D2 (Homo sapiens) (UniProt Q9BZL6); assay: Inhibition of recombinant human full length PKD2 at 1 uM using KKLNRTLSVA as substrate incubated for 40 mins in presence of [gamma-33P]-ATP by scintillation counting method relative to control
[10] = target: Serine/threonine-protein kinase PLK3 (Homo sapiens) (UniProt Q9H4B4); assay: Inhibition of recombinant human PLK3 (19 to 301 residues) at 1 uM using casein as substrate incubated for 40 mins in presence of [gamma-33P]-ATP by scintillation counting method relative to control
[11] = system: Mitogen-activated protein kinase 14 (Homo sapiens), Q16539 [T106M]; assay: Inhibition of recombinant human full length SAPK2a T106M mutant at 1 uM using myelin basic protein as substrate incubated for 40 mins in presence of [gamma-33P]-ATP by scintillation counting method relative to control; how it was run: as §1
[12] = target: SNF-related serine/threonine-protein kinase (Homo sapiens) (UniProt Q9NRH2); assay: Inhibition of recombinant human SNRK (1 to 505 residues) at 1 uM using KKLRRTLSFAEPG as substrate incubated for 40 mins in presence of [gamma-33P]-ATP by scintillation counting method relative to control; how it was run: as §1
[13] = target: Serine/threonine-protein kinase 25 (Homo sapiens) (UniProt O00506); assay: Inhibition of recombinant human STK25 (1 to 308 residues) at 1 uM using RLGRDKYKTLRQIRQ as substrate incubated for 40 mins in presence of [gamma-33P]-ATP by scintillation counting method relative to control
[14] = target: Serine/threonine-protein kinase ULK3 (Homo sapiens) (UniProt Q6PHR2); assay: Inhibition of recombinant human full length ULK3 at 1 uM using casein as substrate incubated for 40 mins in presence of [gamma-33P]-ATP by scintillation counting method relative to control
[15] = target: Serine/threonine-protein kinase WNK1 (Homo sapiens) (UniProt Q9H4A3); assay: Inhibition of recombinant human WNK1 (1 to 491 residues) at 1 uM using myelin basic protein as substrate incubated for 40 mins in presence of [gamma-33P]-ATP by scintillation counting method relative to control; how it was run: as §1
[16] = target: Phosphatidylinositol 3-kinase C2 domain-containing subunit gamma (Homo sapiens) (UniProt O75747); assay: Inhibition of recombinant human PI3KC2gamma (468 to 1203 residues) at 1 uM using phosphatidylinositol as substrate incubated for 40 mins in presence of [gamma-33P]-ATP by scintillation counting method relative to control
[17] = system: PI3-kinase p110-alpha/p85-alpha (Homo sapiens), P27986+P42336 [E545K]; assay: Inhibition of recombinant human full length PI3K p110alpha/p85alpha E545K mutant at 1 uM using phosphatidylinositol 4,5-bisphosphate as substrate incubated for 40 mins in presence of [gamma-33P]-ATP by scintillation counting method relative to control; format: protein-complex assay
[18] = Toxicity in BALB/c mouse assessed as effect on blood parameter by measuring MCV at 40 mg/kg, po administered once two days for 4 times by hematology analyzer; conditions: in vivo
MDA-MB-231 = assay: Induction of cell cycle arrest in human MDA-MB-231 cells assessed as accumulation in G2/M phase at 40 nM incubated for 36 hrs by propidium iodide staining based flow cytometry; format: functional
How it was run: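 Cells were treated with graded concentrations for 36 h, then fixed overnight in 70% ice-cold ethanol at 4°C and resuspended in PBS. Staining used 50 µg/ml PI plus 5 µg/ml RNase at 37°C for 30 min. DNA content was analysed by FACS to give G0/G1, S and G2/M fractions.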

T47D = assay: Inhibition of colony formation in human T47D cells at 40 nM incubated for 5 days by crystal violet staining based light microscopy; format: functional, cell-based
How it was run: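 MDA-MB-231, T-47D, SiHa and HeLa cells seeded at 4×10^3/well and cultured with varying concentrations of drug or vehicle for 5 days. Fixed in 20% methanol, stained with 0.5% crystal violet, photographed under light microscopy. DMEM (T-47D) with 10% FBS, 37°C, 5% CO2.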

Chain of Serine/threonine-protein kinase PLK3 (Homo sapiens) (Q9H4B4 whole entry, looked up, the tested form may be a part): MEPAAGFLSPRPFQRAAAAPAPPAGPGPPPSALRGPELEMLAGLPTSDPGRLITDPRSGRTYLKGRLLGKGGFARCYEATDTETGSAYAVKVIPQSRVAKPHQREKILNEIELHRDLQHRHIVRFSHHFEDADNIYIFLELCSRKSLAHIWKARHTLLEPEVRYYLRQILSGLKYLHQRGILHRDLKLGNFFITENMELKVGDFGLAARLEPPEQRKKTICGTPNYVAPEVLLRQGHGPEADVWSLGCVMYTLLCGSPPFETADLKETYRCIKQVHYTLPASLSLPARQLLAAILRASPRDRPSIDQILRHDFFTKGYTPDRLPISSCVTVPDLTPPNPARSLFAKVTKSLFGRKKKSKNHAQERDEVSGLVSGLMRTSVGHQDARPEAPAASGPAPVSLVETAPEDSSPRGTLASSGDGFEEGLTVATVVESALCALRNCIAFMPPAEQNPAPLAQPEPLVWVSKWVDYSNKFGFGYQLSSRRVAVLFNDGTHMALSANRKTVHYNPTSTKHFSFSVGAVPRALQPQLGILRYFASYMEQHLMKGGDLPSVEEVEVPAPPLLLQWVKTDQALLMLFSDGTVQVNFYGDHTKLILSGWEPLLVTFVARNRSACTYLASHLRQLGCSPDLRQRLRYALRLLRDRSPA
Chain of Casein kinase I isoform gamma-3 (Homo sapiens) (Q9Y6M4 whole entry, looked up, the tested form may be a part, canonical isoform): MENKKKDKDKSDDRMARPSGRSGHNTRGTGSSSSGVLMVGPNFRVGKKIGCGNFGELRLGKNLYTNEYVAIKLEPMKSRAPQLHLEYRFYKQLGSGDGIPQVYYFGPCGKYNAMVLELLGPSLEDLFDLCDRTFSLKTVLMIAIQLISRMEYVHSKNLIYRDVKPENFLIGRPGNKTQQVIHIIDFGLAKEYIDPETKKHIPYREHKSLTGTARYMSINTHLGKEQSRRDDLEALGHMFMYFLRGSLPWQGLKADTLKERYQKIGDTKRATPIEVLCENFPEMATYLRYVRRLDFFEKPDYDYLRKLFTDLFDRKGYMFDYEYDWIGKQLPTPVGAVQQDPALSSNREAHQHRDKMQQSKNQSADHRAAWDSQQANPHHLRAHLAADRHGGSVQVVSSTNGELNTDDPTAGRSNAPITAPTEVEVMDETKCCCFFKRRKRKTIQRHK
Chain of Serine/threonine-protein kinase ULK3 (Homo sapiens) (Q6PHR2 whole entry, the tested form may be a part): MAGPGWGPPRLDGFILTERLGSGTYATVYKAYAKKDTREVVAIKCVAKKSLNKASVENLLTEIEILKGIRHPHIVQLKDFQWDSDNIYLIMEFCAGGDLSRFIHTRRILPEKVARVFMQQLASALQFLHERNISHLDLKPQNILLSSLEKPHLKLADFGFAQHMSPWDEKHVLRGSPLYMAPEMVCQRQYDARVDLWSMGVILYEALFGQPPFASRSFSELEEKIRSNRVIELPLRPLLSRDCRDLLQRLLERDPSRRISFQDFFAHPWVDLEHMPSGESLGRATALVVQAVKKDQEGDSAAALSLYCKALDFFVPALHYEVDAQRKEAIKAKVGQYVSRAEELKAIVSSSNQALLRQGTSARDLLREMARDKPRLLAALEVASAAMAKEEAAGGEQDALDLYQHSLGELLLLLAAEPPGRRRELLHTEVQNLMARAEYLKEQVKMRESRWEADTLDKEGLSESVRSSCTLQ
Chain of Ephrin type-A receptor 3 (Homo sapiens) (P29320 whole entry): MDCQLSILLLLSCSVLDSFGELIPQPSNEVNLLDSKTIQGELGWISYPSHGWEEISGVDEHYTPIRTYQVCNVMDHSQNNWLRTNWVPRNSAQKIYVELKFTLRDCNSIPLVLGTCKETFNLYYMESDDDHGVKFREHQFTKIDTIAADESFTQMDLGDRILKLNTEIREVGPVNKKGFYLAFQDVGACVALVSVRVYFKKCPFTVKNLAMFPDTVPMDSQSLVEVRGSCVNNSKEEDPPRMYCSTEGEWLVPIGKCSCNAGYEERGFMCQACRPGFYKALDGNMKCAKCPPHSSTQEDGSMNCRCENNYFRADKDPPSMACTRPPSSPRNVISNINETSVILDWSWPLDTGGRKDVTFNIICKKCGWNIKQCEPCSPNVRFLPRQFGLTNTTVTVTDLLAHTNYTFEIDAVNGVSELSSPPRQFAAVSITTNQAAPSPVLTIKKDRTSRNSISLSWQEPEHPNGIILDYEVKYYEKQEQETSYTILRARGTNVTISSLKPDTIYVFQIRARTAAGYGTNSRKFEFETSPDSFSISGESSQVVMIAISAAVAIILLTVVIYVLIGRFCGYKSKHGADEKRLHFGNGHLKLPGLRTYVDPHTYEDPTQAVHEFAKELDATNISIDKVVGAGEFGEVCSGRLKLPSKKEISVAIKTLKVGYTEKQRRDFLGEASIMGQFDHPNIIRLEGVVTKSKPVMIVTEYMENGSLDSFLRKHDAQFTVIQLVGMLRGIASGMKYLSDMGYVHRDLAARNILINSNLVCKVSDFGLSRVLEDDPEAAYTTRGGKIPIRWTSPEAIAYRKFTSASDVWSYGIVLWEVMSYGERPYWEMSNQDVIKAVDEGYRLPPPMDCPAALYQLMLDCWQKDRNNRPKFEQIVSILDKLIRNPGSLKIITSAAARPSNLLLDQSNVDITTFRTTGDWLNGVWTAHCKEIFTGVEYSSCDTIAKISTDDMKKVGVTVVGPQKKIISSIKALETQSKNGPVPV
Chain of Serine/threonine-protein kinase D2 (Homo sapiens) (Q9BZL6 whole entry, the tested form may be a part): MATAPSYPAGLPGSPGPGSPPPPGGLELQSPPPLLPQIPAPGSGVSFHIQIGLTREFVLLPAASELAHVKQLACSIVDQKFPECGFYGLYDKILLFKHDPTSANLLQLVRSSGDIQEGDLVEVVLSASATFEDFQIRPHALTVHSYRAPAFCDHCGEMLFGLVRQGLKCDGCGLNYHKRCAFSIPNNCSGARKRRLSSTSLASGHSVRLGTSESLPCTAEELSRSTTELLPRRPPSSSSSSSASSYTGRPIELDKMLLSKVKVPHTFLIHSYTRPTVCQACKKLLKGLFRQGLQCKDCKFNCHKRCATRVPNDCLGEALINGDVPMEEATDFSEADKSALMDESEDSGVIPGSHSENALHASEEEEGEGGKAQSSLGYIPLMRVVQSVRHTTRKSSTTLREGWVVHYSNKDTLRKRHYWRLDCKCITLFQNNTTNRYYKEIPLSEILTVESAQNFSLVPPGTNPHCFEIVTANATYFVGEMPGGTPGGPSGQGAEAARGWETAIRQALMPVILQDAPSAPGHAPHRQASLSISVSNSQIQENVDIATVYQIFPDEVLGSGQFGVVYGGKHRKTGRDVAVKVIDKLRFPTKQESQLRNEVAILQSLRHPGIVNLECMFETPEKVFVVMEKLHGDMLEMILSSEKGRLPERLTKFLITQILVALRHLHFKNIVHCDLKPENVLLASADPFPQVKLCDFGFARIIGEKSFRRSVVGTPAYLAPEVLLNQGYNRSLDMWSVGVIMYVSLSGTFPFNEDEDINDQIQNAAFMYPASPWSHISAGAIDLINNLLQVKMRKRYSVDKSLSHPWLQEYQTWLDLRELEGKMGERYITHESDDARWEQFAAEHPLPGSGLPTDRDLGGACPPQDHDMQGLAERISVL
Chain of Mitogen-activated protein kinase kinase kinase 9 (Homo sapiens) (P80192 whole entry, looked up, the tested form may be a part): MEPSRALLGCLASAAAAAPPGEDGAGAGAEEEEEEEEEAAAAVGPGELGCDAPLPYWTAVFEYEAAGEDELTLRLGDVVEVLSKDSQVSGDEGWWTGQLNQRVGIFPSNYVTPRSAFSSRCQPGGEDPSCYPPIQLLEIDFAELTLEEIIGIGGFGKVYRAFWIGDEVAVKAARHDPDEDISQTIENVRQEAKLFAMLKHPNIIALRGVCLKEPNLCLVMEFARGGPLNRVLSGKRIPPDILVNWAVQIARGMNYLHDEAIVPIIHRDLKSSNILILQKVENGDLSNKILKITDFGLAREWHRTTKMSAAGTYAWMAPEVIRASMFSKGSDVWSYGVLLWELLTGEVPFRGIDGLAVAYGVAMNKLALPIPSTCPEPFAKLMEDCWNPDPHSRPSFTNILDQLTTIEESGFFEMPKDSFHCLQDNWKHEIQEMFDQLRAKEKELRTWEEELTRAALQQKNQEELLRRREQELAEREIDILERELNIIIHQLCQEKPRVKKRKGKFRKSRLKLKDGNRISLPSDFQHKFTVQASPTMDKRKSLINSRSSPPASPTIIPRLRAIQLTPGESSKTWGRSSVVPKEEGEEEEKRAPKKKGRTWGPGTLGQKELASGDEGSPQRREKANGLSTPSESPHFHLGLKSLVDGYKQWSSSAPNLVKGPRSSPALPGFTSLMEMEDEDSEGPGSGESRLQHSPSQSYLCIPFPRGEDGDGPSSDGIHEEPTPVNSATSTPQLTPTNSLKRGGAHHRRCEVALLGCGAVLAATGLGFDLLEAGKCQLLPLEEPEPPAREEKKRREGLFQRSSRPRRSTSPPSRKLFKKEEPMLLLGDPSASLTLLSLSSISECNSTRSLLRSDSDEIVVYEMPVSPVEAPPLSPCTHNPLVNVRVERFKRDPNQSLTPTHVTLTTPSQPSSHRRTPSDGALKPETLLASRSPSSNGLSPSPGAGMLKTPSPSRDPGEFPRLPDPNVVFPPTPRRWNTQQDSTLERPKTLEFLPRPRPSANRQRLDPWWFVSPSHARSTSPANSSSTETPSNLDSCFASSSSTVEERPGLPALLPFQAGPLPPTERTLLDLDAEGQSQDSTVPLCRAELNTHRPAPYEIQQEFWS
Chain of Proto-oncogene tyrosine-protein kinase Src (Homo sapiens) (P12931 2-536 limits assumed): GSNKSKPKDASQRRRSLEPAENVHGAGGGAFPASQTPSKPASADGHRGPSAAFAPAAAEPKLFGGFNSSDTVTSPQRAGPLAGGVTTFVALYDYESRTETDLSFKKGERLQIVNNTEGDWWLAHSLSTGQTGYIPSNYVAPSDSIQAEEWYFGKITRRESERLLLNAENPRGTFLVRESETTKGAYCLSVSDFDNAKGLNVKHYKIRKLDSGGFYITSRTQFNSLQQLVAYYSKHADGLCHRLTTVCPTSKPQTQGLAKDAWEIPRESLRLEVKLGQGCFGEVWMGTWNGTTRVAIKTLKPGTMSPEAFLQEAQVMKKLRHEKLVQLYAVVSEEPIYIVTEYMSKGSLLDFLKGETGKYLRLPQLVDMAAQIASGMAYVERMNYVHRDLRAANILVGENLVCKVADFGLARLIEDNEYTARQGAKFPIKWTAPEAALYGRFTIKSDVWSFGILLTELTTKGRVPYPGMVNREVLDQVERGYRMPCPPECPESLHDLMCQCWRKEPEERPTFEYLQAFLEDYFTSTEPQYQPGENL

SMILES: Cc1ccc(NC(=O)C2(C(=O)Nc3ccc(Nc4ncc(F)c(-c5cc(F)c6nc(C)n(C(C)C)c6c5)n4)cc3)CC2)cc1
- inhibition [1]: 0%
- inhibition (Saccharomyces cerevisiae): 48%
- inhibition [2]: 36%
- inhibition [3]: 80%
- inhibition [4]: 35%
- inhibition [5]: 34%
- inhibition [6]: 23%
- inhibition [7]: 10%
- inhibition [8]: 1%
- inhibition [9]: 17%
- inhibition [10]: 36%
- inhibition [11]: 60%
- inhibition [12]: 0%
- inhibition [13]: 26%
- inhibition [14]: 37%
- inhibition [15]: 0%
- inhibition [16]: 38%
- inhibition [17]: 2%
- Activity [18]: Non-Toxic

SMILES: COc1cc2nccc(Oc3ccc(NC(=O)C4(C(=O)Nc5ccc(F)cc5)CC4)cc3)c2cc1OC [CABOZANTINIB]
- Activity (MDA-MB-231): Active
- inhibition (T47D): Active

— ChEMBL document CHEMBL4406821, “Novel dual inhibitors targeting CDK4 and VEGFR2 synergistically suppressed cancer progression and angiogenesis” (Eur J Med Chem, 2019)
